According to ChEMBL document CHEMBL3352234, “Discovery of furan-2-carbohydrazides as orally active glucagon receptor antagonists” (Bioorg Med Chem Lett, 2014):
Active and inactive are the calls of the source. The calls are words filed in the database; no cut-off is given here.

How the values were obtained:
[1] = target: Glucagon receptor (Rattus norvegicus) (UniProt P30082); assay: Displacement of [125I]glucagon from glucagon receptor in rat hepatocyte membranes at 10 uM after 30 mins by gamma-counting; assay type: cell membranes
Glucagon receptor (Rattus norvegicus), sequence (P30082 whole entry): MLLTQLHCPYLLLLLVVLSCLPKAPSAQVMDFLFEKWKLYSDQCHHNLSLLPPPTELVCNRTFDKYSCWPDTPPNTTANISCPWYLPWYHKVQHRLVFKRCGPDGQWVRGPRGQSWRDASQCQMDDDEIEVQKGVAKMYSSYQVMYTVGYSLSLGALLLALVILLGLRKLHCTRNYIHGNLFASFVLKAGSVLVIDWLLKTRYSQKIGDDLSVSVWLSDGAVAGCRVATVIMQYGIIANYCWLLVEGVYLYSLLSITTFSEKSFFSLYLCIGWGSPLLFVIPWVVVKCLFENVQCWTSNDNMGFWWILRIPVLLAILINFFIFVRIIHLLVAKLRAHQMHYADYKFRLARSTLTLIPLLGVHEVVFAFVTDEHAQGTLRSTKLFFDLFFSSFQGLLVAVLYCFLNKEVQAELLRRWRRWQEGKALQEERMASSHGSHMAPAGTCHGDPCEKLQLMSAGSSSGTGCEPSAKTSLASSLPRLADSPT
Outline: (§1)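 Rat liver was homogenized in 20 volumes of 50 mM Tris–HCl (pH 7.2) and the membrane pellet collected by two 30,000g spins of 15 min each. Membranes were resuspended in Tris–HCl pH 7.2 with 1 mg/mL BSA and 0.1 mg/mL bacitracin. Incubation was with [125I]glucagon (final 50 pM) at 25 °C for 30 min, then filtration onto PEI-treated GF/C filters and gamma counting. Inhibition is relative to binding without compound, after subtracting nonspecific binding with excess glucagon. Run in duplicate.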

Glucagon receptor [2] = target: T1, Glucagon receptor (Rattus norvegicus, UniProt P30082); assay: Displacement of [125I]glucagon from glucagon receptor in rat hepatocyte membranes after 30 mins by gamma-counting; assay type: cell membranes; outline: as §1
T1 sequence (P30082 whole entry): as above

Glucagon receptor [3] = target: T1, Glucagon receptor; assay: Inhibition of glucagon-induced glucagon receptor-mediated cAMP production in rat hepatocytes after 15 mins by cAMP dynamic2 assay; assay type: functional, cell-based, Hepatocyte
Outline: (§2)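 Hepatocytes were suspended in HCM medium, seeded on collagen-coated wells and incubated for 5 h. Compound in DMEM with 20 mM HEPES, 0.1% BSA and 0.5 mM IBMX was preincubated for 15 min at room temperature. Glucagon was then added for 5 min at room temperature. Cells were lysed with 0.5 M HCl for 10 min and neutralized with Tris–HCl pH 8.0. Supernatant cAMP was quantified with the cAMP dynamic2 kit.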

[4] = Cmax in rat at 1 mg/kg, po; assay type: ADME, organism-based; design: dose 1 mg/kg, route oral; conditions: in vivo
Rattus norvegicus [5] = assay: Volume of distribution at steady state in rat at 1 mg/kg, iv; assay type: ADME, organism-based; design: dose 1 mg/kg, route intravenous; conditions: in vivo
[6] = Oral bioavailability in rat at 1 mg/kg; assay type: ADME, organism-based; conditions: in vivo
Rattus norvegicus [7] = assay: Inhibition of glucagon-induced glucose elevation in normal rat at 30 mg/kg, po administered 30 mins prior challenge measured up to 6 hrs
Rattus norvegicus [8] = assay: Half life in rat at 1 mg/kg, iv; assay type: ADME, organism-based; design: dose 1 mg/kg, route intravenous; conditions: in vivo
[9] = Half life in rat at 1 mg/kg, po; assay type: ADME, organism-based; design: dose 1 mg/kg, route oral; conditions: in vivo
Rattus norvegicus [10] = assay: Inhibition of glucagon-induced glucose elevation in rat at 30 mg/kg, po administered 30 mins prior challenge measured up to 6 hrs; assay type: functional, organism-based; design: dose 30 mg/kg
Outline: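 Normal rats were dosed orally 30 min before an intravenous glucagon challenge, with blood sampled afterwards for glucose. Values are mean ± SEM, n = 6 per group; Dunnett multiple comparison test.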

[11] = Inhibition of sodium channel site 2 (unknown origin); design: species or system Homo sapiens
[12] = Inhibition of glucagon-induced glucagon receptor-mediated cAMP production in dog hepatocytes after 15 mins by cAMP dynamic2 assay; assay type: cell-based; conditions: Canis lupus familiaris, Hepatocyte, 0.25 h; outline: as §2
[13] = target: Voltage-gated inwardly rectifying potassium channel KCNH2 (Homo sapiens, UniProt Q12809); assay: Inhibition of human ERG
Voltage-gated inwardly rectifying potassium channel KCNH2, sequence (Q12809 whole entry): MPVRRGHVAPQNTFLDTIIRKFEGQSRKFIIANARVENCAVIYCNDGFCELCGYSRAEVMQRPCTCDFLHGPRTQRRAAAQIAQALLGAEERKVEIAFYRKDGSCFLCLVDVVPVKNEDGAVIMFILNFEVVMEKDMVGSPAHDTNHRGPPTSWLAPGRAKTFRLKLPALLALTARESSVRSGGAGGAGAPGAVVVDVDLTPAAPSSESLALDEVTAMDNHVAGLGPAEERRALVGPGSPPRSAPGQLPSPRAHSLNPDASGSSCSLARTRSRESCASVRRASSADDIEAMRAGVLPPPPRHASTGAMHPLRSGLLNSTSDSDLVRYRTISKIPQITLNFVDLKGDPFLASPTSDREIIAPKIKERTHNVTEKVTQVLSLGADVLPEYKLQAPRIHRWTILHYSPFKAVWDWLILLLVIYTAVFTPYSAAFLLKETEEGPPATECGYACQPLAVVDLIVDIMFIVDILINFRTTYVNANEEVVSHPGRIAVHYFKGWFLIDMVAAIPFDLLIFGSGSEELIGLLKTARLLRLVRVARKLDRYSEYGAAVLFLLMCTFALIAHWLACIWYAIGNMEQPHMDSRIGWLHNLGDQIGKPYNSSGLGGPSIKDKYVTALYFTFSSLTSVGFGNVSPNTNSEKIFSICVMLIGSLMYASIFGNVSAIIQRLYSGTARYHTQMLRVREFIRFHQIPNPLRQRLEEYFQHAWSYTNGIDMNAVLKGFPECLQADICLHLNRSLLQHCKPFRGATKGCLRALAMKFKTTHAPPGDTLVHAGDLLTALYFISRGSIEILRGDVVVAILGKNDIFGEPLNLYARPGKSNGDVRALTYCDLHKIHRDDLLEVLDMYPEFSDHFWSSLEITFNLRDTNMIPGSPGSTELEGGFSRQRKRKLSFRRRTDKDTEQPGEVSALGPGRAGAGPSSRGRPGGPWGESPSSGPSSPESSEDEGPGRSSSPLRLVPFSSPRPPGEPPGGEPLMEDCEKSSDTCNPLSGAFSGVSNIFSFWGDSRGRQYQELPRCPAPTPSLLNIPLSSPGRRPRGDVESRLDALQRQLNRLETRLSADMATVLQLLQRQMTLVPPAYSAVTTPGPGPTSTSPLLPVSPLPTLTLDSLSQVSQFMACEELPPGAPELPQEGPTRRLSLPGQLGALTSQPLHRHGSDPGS

Glucagon receptor [14] = target: Glucagon receptor (Homo sapiens, UniProt P47871); assay: Inhibition of glucagon-induced glucagon receptor-mediated cAMP production in human hepatocytes after 15 mins by cAMP dynamic2 assay; assay type: functional, cell-based, Hepatocyte; outline: as §2
Glucagon receptor (Homo sapiens, UniProt P47871), sequence (P47871 whole entry): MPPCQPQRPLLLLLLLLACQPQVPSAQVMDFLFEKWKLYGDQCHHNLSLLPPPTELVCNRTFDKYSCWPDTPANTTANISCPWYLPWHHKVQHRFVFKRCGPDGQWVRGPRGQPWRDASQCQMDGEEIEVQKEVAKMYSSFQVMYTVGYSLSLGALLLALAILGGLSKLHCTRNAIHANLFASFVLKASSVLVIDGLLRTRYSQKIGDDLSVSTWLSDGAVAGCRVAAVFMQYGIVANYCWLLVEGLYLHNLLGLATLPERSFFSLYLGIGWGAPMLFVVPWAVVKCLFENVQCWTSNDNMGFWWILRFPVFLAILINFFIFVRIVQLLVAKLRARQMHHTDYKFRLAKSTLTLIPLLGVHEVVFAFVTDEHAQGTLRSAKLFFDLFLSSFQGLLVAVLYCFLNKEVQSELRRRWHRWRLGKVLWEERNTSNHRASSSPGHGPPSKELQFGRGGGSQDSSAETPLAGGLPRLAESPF

[15] = target: Glucagon-like peptide 1 receptor (Homo sapiens, UniProt P43220); assay: Inhibition of GLP-1R (unknown origin)
Glucagon-like peptide 1 receptor, sequence (P43220 whole entry): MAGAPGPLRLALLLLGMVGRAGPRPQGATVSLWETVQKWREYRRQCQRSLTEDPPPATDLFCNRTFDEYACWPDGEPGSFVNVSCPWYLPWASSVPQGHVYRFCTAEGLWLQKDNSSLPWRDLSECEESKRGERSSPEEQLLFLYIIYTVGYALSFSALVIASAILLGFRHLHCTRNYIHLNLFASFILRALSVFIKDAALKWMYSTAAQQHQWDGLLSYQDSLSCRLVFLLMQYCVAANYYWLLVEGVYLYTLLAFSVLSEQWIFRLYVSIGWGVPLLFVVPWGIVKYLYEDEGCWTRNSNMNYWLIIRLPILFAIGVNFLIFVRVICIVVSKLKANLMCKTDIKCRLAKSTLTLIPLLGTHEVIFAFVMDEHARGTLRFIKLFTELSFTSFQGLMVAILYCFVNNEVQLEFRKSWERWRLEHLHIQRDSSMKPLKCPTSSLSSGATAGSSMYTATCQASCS

Structure (SMILES): O=C(NNC(=O)c1cc(-c2ccccc2)co1)c1ccoc1
- inhibition [1]: 6%

Structure (SMILES): O=C(NNC(=O)c1occ(-c2ccccc2)c1-c1ccccc1)c1ccc(O)cc1
- inhibition [1]: 65%
- IC50 (Glucagon receptor [2]): 9500 nM

Structure (SMILES): O=C(NNC(=O)c1occ(-c2ccccc2)c1-c1ccccc1)c1ccc(O)nc1
- IC50 (Glucagon receptor [2]): 970 nM

Structure (SMILES): O=C(NNC(=O)c1occ(-c2ccccc2)c1-c1ccccc1)c1cccc(O)c1
- inhibition [1]: 21%

Structure (SMILES): O=C(NNC(=O)c1occ(-c2ccccc2)c1-c1ccccc1)c1ccc(O)c(-c2ccccc2)c1
- IC50 (Glucagon receptor [2]): > 10000 nM

Structure (SMILES): COc1cc(C(=O)NNC(=O)c2occ(-c3ccccc3)c2-c2ccccc2)ccc1O
- IC50 (Glucagon receptor [2]): 9500 nM

Structure (SMILES): CCCCCc1ccc(-c2ccoc2C(=O)NNC(=O)c2ccc(O)c([N+](=O)[O-])c2)cc1
- IC50 (Glucagon receptor [3]): 5.3 nM
- Cmax [4]: 411 ng/mL
- Vdss (Rattus norvegicus [5]): 0.59 L/kg
- bioavailability [6]: 37%
- inhibition (Rattus norvegicus [7]): Active
- t1/2 (Rattus norvegicus [8]): 5.9 h
- half-life [9]: 366 min
- inhibition (Rattus norvegicus [10]): Active
- IC50 [11]: > 1000 nM
- IC50 [12]: 183 nM
- IC50 [13]: > 1000 nM
- IC50 (Glucagon receptor [14]): 292 nM
- IC50 [15]: > 1000 nM

Structure (SMILES): O=C(NNC(=O)c1occ(-c2ccccc2)c1-c1ccccc1)c1ccc(O)c([N+](=O)[O-])c1
- IC50 (Glucagon receptor [2]): 87 nM

Structure (SMILES): O=C(NNC(=O)c1occ(-c2ccccc2)c1-c1ccccc1)c1ccccc1
- inhibition [1]: 42%

Structure (SMILES): O=C(NNC(=O)c1occ(-c2ccccc2)c1-c1ccccc1)c1ccco1
- inhibition [1]: 50%

Structure (SMILES): O=C(NNC(=O)c1occ(-c2ccccc2)c1-c1ccccc1)c1ccc(O)c(F)c1
- IC50 (Glucagon receptor [2]): 1400 nM

Structure (SMILES): O=C(NNC(=O)c1occ(-c2ccccc2)c1-c1ccccc1)c1ccoc1
- inhibition [1]: 73%

Structure (SMILES): O=C(O)c1ccc(C(=O)NNC(=O)c2occ(-c3ccccc3)c2-c2ccccc2)cc1
- inhibition [1]: 61%

Structure (SMILES): COc1ccc(C(=O)NNC(=O)c2occ(-c3ccccc3)c2-c2ccccc2)cc1
- inhibition [1]: inactive

Structure (SMILES): O=C(NNC(=O)c1occ(-c2ccccc2)c1-c1ccccc1)c1ccc(O)c(O)c1
- inhibition [1]: 57%

Structure (SMILES): O=C(NNC(=O)c1occ(-c2ccccc2)c1-c1ccccc1)c1ccc(O)c(Br)c1
- IC50 (Glucagon receptor [2]): 270 nM

Structure (SMILES): O=C(NNC(=O)c1occ(-c2ccccc2)c1-c1ccccc1)c1ccc(O)c(Cl)c1
- IC50 (Glucagon receptor [2]): 430 nM
